Activity calls are given as the source filed them. No cut-off for these calls is given here.
Assays:
[1] = Inhibition of TNFalpha-stimulated NF-kappaB (unknown origin) expressed in HEK293 cells incubated for 30 mins followed by TNFalpha stimulation for 4 hrs by luciferase reporter gene based luminescence assay; type: cell-based; settings: Homo sapiens
[2] = system: HUVEC; experiment: Cytotoxicity against HUVEC at 1 ug/ml after 24 hrs by MTT assay; type: cell-based; settings: human
Procedure, shortened: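 HUVECs (1.0 × 10^4/well) in EBM2 with 0.5% FBS, settled overnight at 37 °C, 5% CO2; compound at 1 μg/mL for 24 h. MTT added for 4 h at 37 °C, formazan dissolved in DMSO, absorbance read at 595 nm.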

[3] = system: HUVEC; experiment: Antiangiogenic activity in HUVEC assessed as decrease in VEGF-induced number of total capillary length at 1 ug/ml after 3 days; type: functional, cell-based; settings: Homo sapiens
Procedure, shortened: (§1)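 HUVECs seeded on Cytodex 3 beads (400 cells/bead, 4 h at 37 °C with shaking, then 24 h), embedded in fibrin gel (fibrinogen 2.5 mg/mL, aprotinin 0.15 U/mL, thrombin) with VEGF; EGM-2 with VEGF 5 ng/mL, NHDF overlaid. Compound added after 1 h, medium renewed at 24 h then every 48 h. Imaged at 4× day 4; sprout network quantified by Angiogenesis Analyzer; ≥18 spheres, mean ± SEM, one-way ANOVA/Dunnett.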

[4] = system: HUVEC; experiment: Antiangiogenic activity in HUVEC assessed as decrease in VEGF-induced extremities at 1 ug/ml after 3 days; type: functional, cell-based; settings: Homo sapiens; procedure, shortened: as §1
[5] = system: HUVEC; experiment: Antiangiogenic activity in HUVEC assessed as decrease in VEGF-induced segments at 1 ug/ml after 3 days; type: functional, cell-based; settings: Homo sapiens; procedure, shortened: as §1
[6] = system: HUVEC; experiment: Antiangiogenic activity in HUVEC assessed as decrease in VEGF-induced anchorage junctions at 1 ug/ml after 3 days; type: functional, cell-based; settings: Homo sapiens; procedure, shortened: as §1

| Structure (SMILES) | IC50 [1] | Activity [2] | Activity [3] | Activity [4] | Activity [5] | Activity [6] |
| --- | --- | --- | --- | --- | --- | --- |
| CC(=O)OCC1=C2[C@@H](O)C[C@@](C)(OC(C)=O)C(=O)CC[C@@]3(C)O[C@H]3[C@H]2OC1=O | 7800 nM | Non-Toxic | – | – | – | – |
| CC(=O)O[C@@H]1C[C@@](C)(OC(C)=O)C(=O)CC[C@@]2(C)O[C@@H]2C2OC(=O)C(CO)=C21 (some centres not stated) | 2400 nM | Non-Toxic | Active | Active | Active | Active |
| CCC(=O)O[C@H]1C[C@@](C)(OC(C)=O)C(=O)CC[C@@]2(C)O[C@H]2[C@H]2OC(=O)C(COC(C)=O)=C12 | 5100 nM | Non-Toxic | – | – | – | – |
| COc1ccc(-c2cc(=O)c3c(O)cc(O)cc3o2)cc1OC | – | Non-Toxic | – | – | – | – |
| CC(=O)OCC1=C2[C@@H](OC(C)=O)C[C@@](C)(OC(C)=O)C(=O)CC[C@@]3(C)O[C@H]3[C@H]2OC1=O | 6500 nM | Non-Toxic | Active | Active | Active | Active |
| CC(=O)OCC1=C2[C@@H](OC(C)=O)C[C@@](C)(OC(C)=O)[C@@]3(O)CC[C@@](C)(O)[C@H](OC(C)=O)[C@@]23OC1=O | 13600 nM | – | – | – | – | – |
| CC(=O)OCC1=C2/C(=C/[C@]3(C)CC[C@@](O)(O3)[C@](C)(O)C[C@@H]2O)OC1=O | 700 nM | Non-Toxic | Active | Active | Active | Active |

Further compounds by falling IC50 [1], results first:

| IC50 [1] | Structure (SMILES) | Activity [2] | Activity [3] | Activity [4] | Activity [5] | Activity [6] |
| --- | --- | --- | --- | --- | --- | --- |
| 2200 nM | C[C@@]12/C=C3\OC(=O)C(CO)=C3[C@@H](O)C[C@@](C)(O)[C@@](O)(CC1)O2 | Non-Toxic | Active | Active | Active | Active |
| 1800 nM | CC(=O)OCC1=C2/C(=C/[C@]3(C)CC[C@@](O)(O3)[C@@](C)(O)C[C@H]2OC(C)=O)OC1=O | Non-Toxic | Active | Active | Active | Active |
| 700 nM | C=C1C(=O)O[C@H]2[C@@H]1CC/C(C)=C\CC[C@@]1(C)O[C@@H]21 | – | – | – | – | – |

Source: ChEMBL document CHEMBL4196133, “NF-κB and Angiogenesis Inhibitors from the Aerial Parts of Chresta martii” (J Nat Prod, 2018)
